In ChEMBL document CHEMBL1208768, “Synthesis, selective anti-Helicobacter pylori activity, and cytotoxicity of novel N-substituted-2-oxo-2H-1-benzopyran-3-carboxamides” (Bioorg Med Chem Lett, 2010):
In brackets after ≈: the same amount, converted by molar mass. Activity calls are given as the source filed them. The rule behind the calls is not given here.

Experiments:
Staphylococcus aureus = experiment: Antibacterial activity against Staphylococcus aureus after 18 to 22 hrs by broth microdilution method; assay type: functional
Outline: (§1)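 Clinical respiratory-tract isolates from patients, subcultured for purity and identified conventionally. Broth microdilution per NCCLS in Mueller–Hinton II broth; each plate had growth controls (bacteria, no compound) and medium-only controls. Incubation 18–22 h at 35 °C. MIC taken as the lowest concentration giving complete growth inhibition by unaided eye.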

[1] = system: Staphylococcus epidermidis; experiment: Antibacterial activity against Staphylococcus epidermidis after 18 to 22 hrs by broth microdilution method; assay type: functional; outline: as §1
Staphylococcus hominis = experiment: Antibacterial activity against Staphylococcus hominis after 18 to 22 hrs by broth microdilution method; assay type: functional; outline: as §1
[2] = system: Staphylococcus haemolyticus; experiment: Antibacterial activity against Staphylococcus haemolyticus after 18 to 22 hrs by broth microdilution method; assay type: functional; outline: as §1
Enterococcus faecalis = experiment: Antibacterial activity against Streptococcus faecalis after 18 to 22 hrs by broth microdilution method; assay type: functional; outline: as §1
Escherichia coli = experiment: Antibacterial activity against Escherichia coli after 18 to 22 hrs by broth microdilution method; assay type: functional; outline: as §1
Klebsiella pneumoniae = experiment: Antibacterial activity against Klebsiella pneumoniae after 18 to 22 hrs by broth microdilution method; assay type: functional; outline: as §1
Klebsiella oxytoca = experiment: Antibacterial activity against Klebsiella oxytoca after 18 to 22 hrs by broth microdilution method; assay type: functional; outline: as §1
Enterobacter = experiment: Antibacterial activity against Enterobacter after 18 to 22 hrs by broth microdilution method; assay type: functional; outline: as §1
Klebsiella aerogenes = experiment: Antibacterial activity against Enterobacter aerogenes after 18 to 22 hrs by broth microdilution method; assay type: functional; outline: as §1
Citrobacter freundii = experiment: Antibacterial activity against Citrobacter freundii after 18 to 22 hrs by broth microdilution method; assay type: functional; outline: as §1
Proteus vulgaris = experiment: Antibacterial activity against Proteus vulgaris after 18 to 22 hrs by broth microdilution method; assay type: functional; outline: as §1
Candida albicans = experiment: Antifungal activity against Candida albicans after 24 hrs by broth microdilution method; assay type: functional
Outline: (§2)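 Candida isolates from respiratory-tract specimens, tested by NCCLS broth microdilution in Sabouraud dextrose broth. Serial compound dilutions inoculated to 10³/mL, with fungus-only and medium-only controls. Incubated 24 h at 37 °C. MIC was the lowest concentration with complete visible growth inhibition.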

[Candida] sake = Antifungal activity against Candida sake after 24 hrs by broth microdilution method; assay type: functional; conditions: Fermentozyma sake; outline: as §2
Pichia kudriavzevii = experiment: Antifungal activity against Candida krusei after 24 hrs by broth microdilution method; assay type: functional; outline: as §2
Helicobacter pylori [3] = experiment: Antibacterial activity against Helicobacter pylori ATCC 43504 clinical isolates after 72 hrs by agar dilution method; assay type: functional; conditions: ATCC 43504, 72 h
Outline: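 Agar dilution per NCCLS. Twenty clinical strains from duodenal ulcer or gastritis patients, with ATCC 43504 as control in each session, were subcultured twice on Columbia agar plus 10% horse serum and 0.25% yeast extract (72 h, 37 °C, 10% CO₂). Inoculum of 0.5 McFarland in Wilkins Chalgren broth, about 5 × 10⁵ CFU/spot by Steer's replicator. Plates held twofold compound dilutions down to 0.0039 µg/mL and were incubated 72 h at 37 °C, 10% CO₂. MIC was the lowest concentration inhibiting visible growth.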

Helicobacter pylori [4] = experiment: Antibacterial activity against metronidazole-resistant Helicobacter pylori NCTC 11637 after 72 hrs by agar dilution method; assay type: functional; conditions: NCTC 11637, 72 h
Outline: (§3)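 H. pylori clinical isolates (ATCC 43504 control each session) stored at -80 °C and subcultured twice on Columbia agar with 10% horse serum and 0.25% yeast extract. Suspensions of 0.5 McFarland were spotted by Steer's replicator at about 5 × 10⁵ CFU/spot onto agar with twofold compound dilutions. Plates were incubated 72 h at 37 °C in 10% CO₂. MIC was the lowest concentration without visible growth.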

Helicobacter pylori [5] = experiment: Antibacterial activity against metronidazole-resistant Helicobacter pylori isolate 1 after 72 hrs by agar dilution method; assay type: functional; conditions: isolate 1, 72 h; outline: as §3
Helicobacter pylori [6] = experiment: Antibacterial activity against metronidazole-resistant Helicobacter pylori isolate 8 after 72 hrs by agar dilution method; assay type: functional; conditions: isolate 8, 72 h; outline: as §3
Helicobacter pylori [7] = experiment: Antibacterial activity against metronidazole-resistant Helicobacter pylori isolate 18 after 72 hrs by agar dilution method; assay type: functional; conditions: isolate 18, 72 h; outline: as §3
Helicobacter pylori [8] = experiment: Antibacterial activity against metronidazole-resistant Helicobacter pylori isolate 20 after 72 hrs by agar dilution method; assay type: functional; conditions: isolate 20, 72 h; outline: as §3
AGS [9] = experiment: Antiinflammatory activity in human AGS cells assessed as inhibition of IL-8 production at 5 ug/mL after 24 hrs; assay type: functional, cell-based
Outline: (§4)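 AGS gastric adenocarcinoma cells were grown in F-12K with 10% FBS. They were seeded at 1 × 10⁵/mL for 24 h, preincubated 1 h with compound at 5 or 0.5 µg/mL, then exposed to H. pylori.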

AGS [10] = experiment: Antiinflammatory activity in human AGS cells assessed as inhibition of IL-8 production at 0.5 ug/mL after 24 hrs; assay type: functional, cell-based; outline: as §4

| SMILES | MIC (Staphylococcus aureus) [µg/mL] | MIC [1] [µg/mL] | MIC (Staphylococcus hominis) [µg/mL] | MIC [2] [µg/mL] | MIC (Enterococcus faecalis) [µg/mL] | MIC (Escherichia coli) [µg/mL] | MIC (Klebsiella pneumoniae) [µg/mL] | MIC (Klebsiella oxytoca) [µg/mL] | MIC (Enterobacter) [µg/mL] | MIC (Klebsiella aerogenes) [µg/mL] | MIC (Citrobacter freundii) [µg/mL] | MIC (Proteus vulgaris) [µg/mL] | MIC (Candida albicans) [µg/mL] | MIC50 (Helicobacter pylori [3]) [µg/mL] | MIC90 (Helicobacter pylori [3]) [µg/mL] | MIC (Helicobacter pylori [4]) [µg/mL] | MIC (Helicobacter pylori [5]) [µg/mL] | MIC (Helicobacter pylori [6]) [µg/mL] | MIC (Helicobacter pylori [7]) [µg/mL] | MIC (Helicobacter pylori [8]) [µg/mL] | further results |
| --- | --- | --- | --- | --- | --- | --- | --- | --- | --- | --- | --- | --- | --- | --- | --- | --- | --- | --- | --- | --- | --- |
| O=C(O)c1ccc(NC(=O)c2cc3cc(Br)cc(Cl)c3oc2=O)cc1 | > 128 | > 128 | > 128 | > 128 | > 128 | > 128 | > 128 | > 128 | > 128 | > 128 | > 128 | > 128 | > 128 | 8 (≈ 18.9 µM) | 32 (≈ 75.7 µM) | 32 (≈ 75.7 µM) | 16 (≈ 37.9 µM) | 32 (≈ 75.7 µM) | 16 (≈ 37.9 µM) | 32 (≈ 75.7 µM) | MIC ([Candida] sake): > 128 µg/mL; MIC (Pichia kudriavzevii): > 128 µg/mL; inhibition (AGS [9]): inactive; inhibition (AGS [10]): inactive |
| CCOC(=O)c1ccc(NC(=O)c2cc3cc(Br)cc(Br)c3oc2=O)cc1 | > 128 | > 128 | > 128 | > 128 | > 128 | > 128 | > 128 | > 128 | > 128 | > 128 | > 128 | > 128 | > 128 | 64 (≈ 129 µM) | 64 (≈ 129 µM) | 64 (≈ 129 µM) | 64 (≈ 129 µM) | 64 (≈ 129 µM) | 64 (≈ 129 µM) | 64 (≈ 129 µM) | MIC ([Candida] sake): > 128 µg/mL; MIC (Pichia kudriavzevii): > 128 µg/mL; inhibition (AGS [9]): inactive; inhibition (AGS [10]): inactive |
| O=C(O)c1ccc(NC(=O)c2cc3cc(O)ccc3oc2=O)cc1 | > 128 | > 128 | > 128 | > 128 | > 128 | > 128 | > 128 | > 128 | > 128 | > 128 | > 128 | > 128 | > 128 | 16 (≈ 49.2 µM) | > 128 | 16 (≈ 49.2 µM) | 4 (≈ 12.3 µM) | 16 (≈ 49.2 µM) | 16 (≈ 49.2 µM) | 4 (≈ 12.3 µM) | MIC ([Candida] sake): > 128 µg/mL; MIC (Pichia kudriavzevii): > 128 µg/mL; inhibition (AGS [9]): inactive; inhibition (AGS [10]): inactive |
| CCOC(=O)N1CCC(NC(=O)c2cc3cc(Br)ccc3oc2=O)CC1 | > 128 | > 128 | > 128 | > 128 | > 128 | > 128 | > 128 | > 128 | > 128 | > 128 | > 128 | > 128 | > 128 | 64 (≈ 151 µM) | 64 (≈ 151 µM) | 64 (≈ 151 µM) | 32 (≈ 75.6 µM) | 64 (≈ 151 µM) | 32 (≈ 75.6 µM) | 32 (≈ 75.6 µM) | MIC ([Candida] sake): > 128 µg/mL; MIC (Pichia kudriavzevii): > 128 µg/mL; inhibition (AGS [9]): inactive; inhibition (AGS [10]): inactive |
| Cc1ncc([N+](=O)[O-])n1CCO [METRONIDAZOLE] | – | – | – | – | – | – | – | – | – | – | – | – | – | 2 (≈ 11.7 µM) | 128 (≈ 748 µM) | 128 (≈ 748 µM) | 64 (≈ 374 µM) | 64 (≈ 374 µM) | 128 (≈ 748 µM) | 128 (≈ 748 µM) | – |
| COc1ccc2cc(C(=O)Nc3ccc(C(=O)O)cc3)c(=O)oc2c1 | > 128 | > 128 | > 128 | > 128 | > 128 | > 128 | > 128 | > 128 | > 128 | > 128 | > 128 | > 128 | > 128 | > 128 | > 128 | > 128 | > 128 | > 128 | > 128 | > 128 | MIC ([Candida] sake): > 128 µg/mL; MIC (Pichia kudriavzevii): > 128 µg/mL; inhibition (AGS [9]): inactive; inhibition (AGS [10]): inactive |
| O=C(O)c1ccc(NC(=O)c2cc3cccc(O)c3oc2=O)cc1 | > 128 | > 128 | > 128 | > 128 | > 128 | > 128 | > 128 | > 128 | > 128 | > 128 | > 128 | > 128 | > 128 | > 128 | > 128 | 4 (≈ 12.3 µM) | > 128 | > 128 | > 128 | > 128 | MIC ([Candida] sake): > 128 µg/mL; MIC (Pichia kudriavzevii): > 128 µg/mL; inhibition (AGS [9]): inactive; inhibition (AGS [10]): inactive |
| O=C(O)c1ccc(NC(=O)c2cc3cc([N+](=O)[O-])ccc3oc2=O)cc1 | > 128 | > 128 | > 128 | > 128 | > 128 | > 128 | > 128 | > 128 | > 128 | > 128 | > 128 | > 128 | > 128 | 128 (≈ 361 µM) | 128 (≈ 361 µM) | 128 (≈ 361 µM) | 128 (≈ 361 µM) | 64 (≈ 181 µM) | 128 (≈ 361 µM) | 64 (≈ 181 µM) | MIC ([Candida] sake): > 128 µg/mL; MIC (Pichia kudriavzevii): > 128 µg/mL; inhibition (AGS [9]): inactive; inhibition (AGS [10]): inactive |
| O=C(O)c1ccc(NC(=O)c2cc3cc(Br)cc(Br)c3oc2=O)cc1 | > 128 | > 128 | > 128 | > 128 | > 128 | > 128 | > 128 | > 128 | > 128 | > 128 | > 128 | > 128 | > 128 | 16 (≈ 34.3 µM) | 16 (≈ 34.3 µM) | 16 (≈ 34.3 µM) | 16 (≈ 34.3 µM) | 16 (≈ 34.3 µM) | 16 (≈ 34.3 µM) | 16 (≈ 34.3 µM) | MIC ([Candida] sake): > 128 µg/mL; MIC (Pichia kudriavzevii): > 128 µg/mL; inhibition (AGS [9]): inactive; inhibition (AGS [10]): inactive |
| CCOC(=O)N1CCC(NC(=O)c2cc3ccccc3oc2=O)CC1 | > 128 | > 128 | > 128 | > 128 | > 128 | > 128 | > 128 | > 128 | > 128 | > 128 | > 128 | > 128 | > 128 | > 128 | > 128 | > 128 | 128 (≈ 372 µM) | > 128 | 128 (≈ 372 µM) | > 128 | MIC ([Candida] sake): > 128 µg/mL; MIC (Pichia kudriavzevii): > 128 µg/mL; inhibition (AGS [9]): inactive; inhibition (AGS [10]): inactive |
| CCOC(=O)c1ccc(NC(=O)c2cc3cccc(O)c3oc2=O)cc1 | > 128 | > 128 | > 128 | > 128 | > 128 | > 128 | > 128 | > 128 | > 128 | > 128 | > 128 | > 128 | > 128 | > 128 | > 128 | > 128 | > 128 | > 128 | > 128 | > 128 | MIC ([Candida] sake): > 128 µg/mL; MIC (Pichia kudriavzevii): > 128 µg/mL; inhibition (AGS [9]): inactive; inhibition (AGS [10]): inactive |
